The record followed here is ChEMBL document CHEMBL3091373, “Phenylspirodrimanes with anti-HIV activity from the sponge-derived fungus Stachybotrys chartarum MXH-X73” (J Nat Prod, 2013).

One series has as its system HEK-293T. Nature of the series: Cytotoxicity against human 293T cells at 10 uM after 48 hrs. Format: cell-based. The method in brief:
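293T cells at the anti-HIV assay culture conditions (seeded 6 × 10^4 cells/well the day before), compound in DMSO incubated 48 h without virus; viability read with a cell proliferation assay kit.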

Series [1] relates to Human immunodeficiency virus 1. The series is described as follows: Antiviral activity against HIV-1 expressing reverse transcriptase K103N/P225H double mutant infected in human 293T cells co-transfected with VSVG protein assessed as inhibition of viral-replication incubated 15 mins prior to viral-infection measured after 48 hrs by luciferase reporter gene assay. It counts as functional, organism-based. To be noted: Human immunodeficiency virus 1, HEK-293T. The method in brief: (§1)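 VSV-G-pseudotyped single-cycle HIV made by Ca3(PO4)2 co-transfection of 293T cells with env-deficient pNL4-3.luc.R-E- (wild-type or RT mutant) vector; medium changed 16 h post-transfection, supernatant harvested at 48 h, filtered, diluted to 0.2 ng p24/mL. Target 293T cells seeded 6 × 10^4/well the day before; compounds in DMSO added 15 min pre-infection; luciferase of lysates read 48 h post-infection.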
A general note: In a reporter assay the amount or activity of a reporter protein is the signal.

For series [2], the system named is Human immunodeficiency virus 1. Nature of the series: Antiviral activity against HIV-1 expressing reverse transcriptase K103N/G190A double mutant infected in human 293T cells co-transfected with VSVG protein assessed as inhibition of viral-replication incubated 15 mins prior to viral-infection measured after 48 hrs by luciferase reporter gene assay. It counts as functional, organism-based. To be noted: Human immunodeficiency virus 1, HEK-293T. The method in brief:
as §1

Series [3] concerns Human immunodeficiency virus 1. The series is described as follows: Antiviral activity against HIV-1 expressing reverse transcriptase K103N/V108I double mutant infected in human 293T cells co-transfected with VSVG protein assessed as inhibition of viral-replication incubated 15 mins prior to viral-infection measured after 48 hrs by luciferase reporter gene assay. It counts as functional, organism-based. To be noted: Human immunodeficiency virus 1, HEK-293T. The method in brief: as §1

Series [4] deals with Human immunodeficiency virus 1. The series is described as follows: Antiviral activity against HIV-1 expressing reverse transcriptase L100I/K103N double mutant infected in human 293T cells co-transfected with VSVG protein assessed as inhibition of viral-replication incubated 15 mins prior to viral-infection measured after 48 hrs by luciferase reporter gene assay. Format: functional, organism-based. To be noted: Human immunodeficiency virus 1, HEK-293T. The method in brief:
as §1

Series [5] concerns Human immunodeficiency virus 1. The series is described as follows: Antiviral activity against HIV-1 expressing reverse transcriptase K103N mutant infected in human 293T cells co-transfected with VSVG protein assessed as inhibition of viral-replication incubated 15 mins prior to viral-infection measured after 48 hrs by luciferase reporter gene assay. It counts as functional, organism-based. To be noted: Human immunodeficiency virus 1, HEK-293T. The method in brief: as §1

Series [6] relates to Human immunodeficiency virus 1. The series is described as follows: Antiviral activity against wild-type HIV-1 infected in human 293T cells co-transfected with VSVG protein assessed as inhibition of viral-replication incubated 15 mins prior to viral-infection measured after 48 hrs by luciferase reporter gene assay. Format: functional, organism-based. To be noted: Human immunodeficiency virus 1, HEK-293T. The method in brief: as §1

The test system of series [7] is Human immunodeficiency virus 1. Nature of the series: Ratio of EC50 for HIV-1 expressing reverse transcriptase K103N/P225H double mutant to EC50 for wild-type HIV-1. It counts as functional. The method in brief:
(§2)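 Fold change, computed as the EC50 against each VSV-G-pseudotyped NNRTI-resistant RT-mutant HIV-1 divided by the EC50 against wild-type pseudovirus. Both EC50s come from the 293T single-cycle luciferase infection assay, with compound added 15 min before infection and read at 48 h.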

Series [8] concerns Human immunodeficiency virus 1. Nature of the series: Ratio of EC50 for HIV-1 expressing reverse transcriptase K103N/G190A double mutant to EC50 for wild-type HIV-1. Format: functional. The method in brief:
as §2

Series [9] concerns Human immunodeficiency virus 1. Nature of the series: Ratio of EC50 for HIV-1 expressing reverse transcriptase K103N/V108I double mutant to EC50 for wild-type HIV-1. It counts as functional. The method in brief: as §2
Series [10] deals with Human immunodeficiency virus 1. Nature of the series: Ratio of EC50 for HIV-1 expressing reverse transcriptase L100I/K103N double mutant to EC50 for wild-type HIV-1. Format: functional. The method in brief:
as §2

Series [11] deals with Human immunodeficiency virus 1. Nature of the series: Ratio of EC50 for HIV-1 expressing reverse transcriptase K103N mutant to EC50 for wild-type HIV-1. Format: functional. The method in brief: as §2
In series [12] the target is Human immunodeficiency virus type 1 reverse transcriptase (Human immunodeficiency virus 1) (UniProt Q72547). Nature of the series: (§3) Inhibition of HIV-1 reverse transcriptase after 1 hr by spectrophotometry. The method in brief:
(§4)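 RNA-dependent DNA polymerase activity. Started with reverse transcriptase, 1 h at 37 °C. Product captured on streptavidin plate 1 h at 37 °C, TMB 15 min, stopped with H2SO4, OD450. Dose-response EC50.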

Series [13] addresses Human immunodeficiency virus type 1 reverse transcriptase (Human immunodeficiency virus 1, UniProt Q72547). The description is as §3. The method in brief: as §4
Series [14] relates to Human immunodeficiency virus 1. Nature of the series: Antiviral activity against wild-type HIV-1 infected in HEK293T cells co-transfected with VSVG protein assessed as time required for 50% failure of viral replication at 10 uM by luciferase reporter gene assay. Format: functional, HEK-293T. The method in brief: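 Time-of-addition run: HEK 293T cells seeded 6 × 10^4/well, held overnight at 37 °C, then infected with VSVG/HIV-wt pseudoparticles (t = 0 at particle addition). Compounds added at a final 10 μM at 0, 2, 4, 6, 8, 10, 12, 14 or 16 h. Cells lysed 48 h post-infection and luciferase activity measured.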

Take `C[C@@H]1CC[C@H]2C(C)(C)[C@H](O)CC[C@]2(C)[C@@]12Cc1c(O)cc(CO[C@H]3O[C@H](CO)[C@@H](O)[C@H](O)[C@H]3O)c(C=O)c1O2`: in the series on HEK-293T, the Activity entry is listed as “Non-toxic”.
The term EC50 denotes the concentration at which the effect is half-maximal. As for `Cc1ccnc2c1NC(=O)c1cccnc1N2C1CC1` [NEVIRAPINE], the EC50 in [1] is 23.3 µM; in [2], 51.9 µM; in series [3] it was 7.5 µM; in series [4] it was 3.3 µM; in [5] it was 2.3 µM; in series [6], 0.023 µM.
For the compound `CC(=O)CN1Cc2c(cc(O)c3c2O[C@]2(C3)[C@H](C)CC[C@H]3C(C)(C)[C@H](O)CC[C@@]32C)C1=O`, the “Ratio EC50” value in series [7] worked out at 0.7; in series [8], 1.7; in series [9], 1.6; in series [10] it was 2.8; in series [11] it was 0.8. Moreover, the EC50 in series [1] came to 6.2 µM; in series [2], 14.2 µM; in [3], 13.3 µM; in series [4] it was 23.8 µM; in series [5], 7 µM; in [13], 50 µM. Besides, in series [6], the 50% effective concentration (EC50) was 8.4 µM. Besides, the inhibition result in [12] was “Dose-dependent effect”. Also, the Time in [14] was determined as 12.66 h. Also, the Activity result with HEK-293T was “Non-toxic”.
Consider `COC(=O)CC[C@@H](C(=O)O)N1Cc2c(cc(O)c3c2O[C@]2(C3)[C@H](C)CC[C@H]3C(C)(C)[C@H](O)CC[C@@]32C)C1=O`, for which the Activity entry in the series on HEK-293T is “Non-toxic”.
Turning to `C[C@@H]1CC[C@H]2C(C)(C)[C@H](O)CC[C@]2(C)[C@@]12Cc1c(O)cc(CO)c(C=O)c1O2`, the Activity result in the series with HEK-293T is on record as “Non-toxic”.
As for `C[C@@H]1CC[C@H]2C(C)(C)[C@H](O)[C@H](O)C[C@]2(C)[C@@]12Cc1c(O)cc(CO[C@H]3O[C@H](CO)[C@@H](O)[C@H](O)[C@H]3O)c(C=O)c1O2`, the Activity result with HEK-293T is given as “Non-toxic”.
For the compound `Cc1nnc(C(=O)NC(C)(C)c2nc(C(=O)NCc3ccc(F)cc3)c(O)c(=O)n2C)o1`, in series [14], the Time was 17.78 h.
Turning to `Cc1cc(O)c2c(c1C=O)O[C@]1(C2)[C@H](C)CC[C@H]2C(C)(C)[C@H](O)CC[C@@]21C`, the Activity entry in the series on HEK-293T is on record as “Non-toxic”.
Still for that read-out and setting: for `C[C@@H]1CC[C@H]2C(C)(C)[C@H](O)CC[C@]2(C)[C@@]12Cc1c(O)cc3c(c1O2)CN(CCCCN1Cc2c(cc(O)c4c2O[C@]2(C4)[C@H](C)CC[C@H]4C(C)(C)[C@H](O)CC[C@@]42C)C1=O)C3=O` the value was “Non-toxic”; for `COC(=O)[C@H](CCC(=O)O)N1Cc2c(cc(O)c3c2O[C@]2(C3)[C@H](C)CC[C@H]3C(C)(C)[C@H](O)CC[C@@]32C)C1=O`, “Non-toxic”.
`Cc1cn([C@H]2C[C@H](N=[N+]=[N-])[C@@H](CO)O2)c(=O)[nH]c1=O` [ZIDOVUDINE]: the Time in series [14] worked out at 11.59 h.
On to `C[C@@H]1CC[C@H]2C(C)(C)[C@H](O)CC[C@]2(C)[C@@]12Cc1c(O)cc3c(c1O2)CN(CCCCCN1Cc2c(cc(O)c4c2O[C@]2(C4)[C@H](C)CC[C@H]4C(C)(C)[C@H](O)CC[C@@]42C)C1=O)C3=O`, for which the Activity result in the series with HEK-293T is on record as “Non-toxic”.
For the compound `O=C1Nc2ccc(Cl)cc2[C@@](C#CC2CC2)(C(F)(F)F)O1` [EFAVIRENZ], in series [14], the Time was found to be 13.06 h.
Regarding `C[C@@H]1CC[C@H]2C(C)(C)[C@H](O)C(O)C[C@]2(C)[C@@]12Cc1c(O)cc(CO)c(C=O)c1O2` (some centres undefined), the Activity result in the series with HEK-293T is “Non-toxic”.
On the same count and under the same terms, for `C[C@@H]1CC[C@H]2C(C)(C)[C@H](O)CC[C@]2(C)[C@@]12Cc1c(O)cc3c(c1O2)CN([C@@H](CCC(=O)O)C(=O)O)C3=O` the value was “Non-toxic”.
